From ChEMBL document CHEMBL1811811, “Characterization of anticancer properties of 2,6-diisopropylphenol-docosahexaenoate and analogues in breast cancer cells” (Bioorg Med Chem, 2010)
Activity calls are given as the source filed them. The rule behind the calls is not given here.

Tests used:
MDA-MB-231 [1] = experiment: Induction of apoptosis in human MDA-MB-231 cells assessed as apoptotic cells at 10 uM after 24 hrs by annexin V/propidium iodide staining based FACS flow cytometry (reference value: 1.8 +/- 0.3 %); format: functional
MDA-MB-231 [2] = experiment: Induction of apoptosis in human MDA-MB-231 cells assessed as viable cells at 1 uM after 24 hrs by annexin V/propidium iodide staining based FACS flow cytometry (reference value: 89 +/- 1 %); format: functional; settings: MDA-MB-231, 24 h, read-out: Activity
MDA-MB-231 [3] = experiment: Induction of apoptosis in human MDA-MB-231 cells assessed as necrotic cells at 1 uM after 24 hrs by annexin V/propidium iodide staining based FACS flow cytometry (reference value: 9.2 +/- 0.8 %); format: functional
MDA-MB-231 [4] = experiment: Induction of apoptosis in human MDA-MB-231 cells assessed as apoptotic cells at 1 uM after 24 hrs by annexin V/propidium iodide staining based FACS flow cytometry (reference value: 1.8 +/- 0.3 %); format: functional
MDA-MB-231 [5] = experiment: Growth inhibition of human MDA-MB-231 cells after 48 hrs by WST1 assay; format: functional, cell-based
In short: (§1)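 Cells seeded at 5000/well, grown overnight (18 h) in DMEM complete medium, then switched to DMEM with 2% FBS plus treatment for 48 h at 37 °C, 5% CO2; ethanol vehicle control. WST-1 read at day 0 (baseline, X) and end; growth normalized as (Y−X)/X×100, 100 to 0 = growth inhibition, 0 to −100 = cell death. Mean ± SD, at least four experiments.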

[6] = molecular target: T1, Histone deacetylase (Homo sapiens) (UniProt Q13547+O15379+Q9UBN7+Q92769+Q9UQL6+Q8WUI4+Q9BY41+Q96DB2+P56524+Q9UKV0+Q969S8); experiment: Inhibition of HDAC in human MDA-MB-231 cells up to 25 uM after 2 hrs relative to control; format: cell-based
In short: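 MDA-MB-231 cells treated 2 h at 37 °C in DMEM with 2% FBS with varying concentrations; rinsed in PBS, trypsinized, normalized to 2×10^6 cells/mL in PBS with 0.1% Triton X-100, sonicated on ice. Total (non-specific) HDAC activity measured with a fluorometric kit; trichostatin A used for maximum inhibition to correct non-specific readings. Expressed as % of total HDAC activity versus vehicle.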

Serum [7] = experiment: Stability in human serum at 1 mM incubated for 2 hrs at 37 degC by HPLC; settings: 1000 µM
MDA-MB-231 [8] = experiment: Induction of apoptosis in human MDA-MB-231 cells assessed as necrotic cells at 10 uM after 24 hrs by annexin V/propidium iodide staining based FACS flow cytometry (reference value: 9.2 +/- 0.8 %); format: functional
Serum [9] = experiment: Stability in mouse serum at 1 mM incubated for 2 hrs at 37 degC by HPLC; settings: 1000 µM
MDA-MB-231 [10] = experiment: Growth inhibition of human MDA-MB-231 cells at 25 uM after 48 hrs by WST1 assay; format: functional, cell-based; in short: as §1
MDA-MB-231 [11] = experiment: Induction of apoptosis in human MDA-MB-231 cells assessed as viable cells at 10 uM after 24 hrs by annexin V/propidium iodide staining based FACS flow cytometry (reference value: 89 +/- 1 %); format: functional; settings: MDA-MB-231, 24 h, read-out: Activity
MDA-MB-231 [12] = experiment: Total growth inhibition of human MDA-MB-231 cells after 48 hrs by WST1 assay; format: functional; in short: as §1
MCF7 [13] = experiment: Growth inhibition of human MCF7 cells at 25 uM after 48 hrs by WST1 assay; format: functional, cell-based; in short: as §1
MCF7 [14] = experiment: Cytotoxicity against human MCF7 cells at 25 uM after 48 hrs by WST1 assay; format: functional, cell-based; in short: as §1
MDA-MB-361 [15] = experiment: Growth inhibition of human MDA-MB-361 cells at 25 uM after 48 hrs by WST1 assay; format: functional, cell-based; in short: as §1
MDA-MB-361 [16] = experiment: Cytotoxicity against human MDA-MB-361 cells at 25 uM after 48 hrs by WST1 assay; format: functional, cell-based; in short: as §1
HMEC [17] = experiment: Cytotoxicity against human HMEC cells at 25 uM after 48 hrs by WST1 assay; format: cell-based; in short: as §1
HMEC [18] = experiment: Growth inhibition of human HMEC cells at 25 uM after 48 hrs by WST1 assay; format: cell-based; in short: as §1
AU565 [19] = experiment: Cytotoxicity against human AU565 cells at 25 uM after 48 hrs by WST1 assay; format: functional, cell-based; in short: as §1
AU565 [20] = experiment: Growth inhibition of human AU565 cells at 25 uM after 48 hrs by WST1 assay; format: functional, cell-based; in short: as §1
MDA-MB-231 [21] = experiment: Cytotoxicity against human MDA-MB-231 cells at 10 uM after 48 hrs by WST1 assay; format: functional, cell-based; in short: as §1
[22] = molecular target: T1, Histone deacetylase (Homo sapiens); experiment: Inhibition of HDAC in human MDA-MB-231 cells after 2 hrs; format: cell-based
In short: (§2)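 Cells exposed 2 h at 37 °C to varying concentrations in DMEM/2% FBS, washed, trypsinized, adjusted to 2×10^6 cells/mL in PBS with 0.1% Triton X-100, and sonicated on ice. Total HDAC activity measured with a fluorometric kit; trichostatin A used as maximum inhibition to correct non-specific signal. Expressed as % of total HDAC activity versus vehicle.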

[23] = molecular target: T1, Histone deacetylase (Homo sapiens); experiment: Inhibition of HDAC in human MDA-MB-231 cells at 10 to 25 uM after 2 hrs relative to control; format: cell-based; in short: as §2
[24] = Homo sapiens, MDA-MB-231, 48 h, read-out: IC50

Compound | Activity (MDA-MB-231 [1]) [%] | viability at 1 µM (MDA-MB-231 [2]) [%] | Activity (MDA-MB-231 [3]) [%] | Activity (MDA-MB-231 [4]) [%] | growth inhibition (GI) (MDA-MB-231 [5]) | Activity (MDA-MB-231 [8]) [%] | viability at 10 µM (MDA-MB-231 [11]) [%] | TGI (MDA-MB-231 [12]; MDA-MB-231, 48 h) [µM] | IC50 (MDA-MB-231 [5]; [24]) [µM] | growth inhibition (GI) (MCF7 [13]) | Activity (MCF7 [14]) | growth inhibition (GI) (MDA-MB-361 [15]) | Activity (MDA-MB-361 [16]) | Activity (HMEC [17]) | Activity (HMEC [18]) | Activity (AU565 [19]) | growth inhibition (GI) (AU565 [20]) | also measured
CC/C=C\C/C=C\C/C=C\C/C=C\C/C=C\C/C=C\CCC(=O)O [DOCONEXENT] | 1.8 | 90.3 | 7.6 | 2.1 | Dose-dependent effect | 10.7 | 87.6 |  |  |  |  |  |  |  |  |  |  | inhibition [6]: inactive; Stability (Serum [7]): Stable; Stability (Serum [9]): Stable; growth inhibition (GI) (MDA-MB-231 [10]): inactive
CC/C=C\C/C=C\C/C=C\C/C=C\C/C=C\C/C=C\CCC(=O)Oc1ccccc1 |  |  |  |  | inactive |  |  | > 25 | > 25 |  |  |  |  |  |  |  |  | 
CC/C=C\C/C=C\C/C=C\C/C=C\C/C=C\C/C=C\CCC(=O)Oc1ccccc1C1CCCCC1 |  |  |  |  | Dose-dependent effect |  |  | 18.7 | 8.4 |  |  |  |  |  |  |  |  | 
Oc1ccccc1C1CCCCC1 |  |  |  |  |  |  |  |  |  |  |  |  |  |  |  |  |  | growth inhibition (GI) (MDA-MB-231 [10]): Active
CC(C)c1ccccc1O | 2.2 | 93.7 | 4.9 | 1.5 |  | 9 | 88.8 |  |  | inactive | inactive | inactive | inactive | Non-toxic | Non-toxic | inactive | inactive | 
CC/C=C\C/C=C\C/C=C\C/C=C\C/C=C\C/C=C\CCC(=O)Oc1ccc(C(C)C)cc1C(C)C |  |  |  |  | Dose-dependent effect |  |  | 12.6 | 7.3 |  |  |  |  |  |  |  |  | 
CC/C=C\C/C=C\C/C=C\C/C=C\C/C=C\C/C=C\CCC(=O)Oc1ccccc1C(C)C | 26.4 | 89.6 | 8.6 | 1.8 | Dose-dependent effect | 37.5 | 36.2 | 12.1 | 8.2 | Active | Active | Active | Active | Non-toxic | Non-toxic | Active | Active | Activity (MDA-MB-231 [21]): Active; Stability (Serum [7]): Stable; Stability (Serum [9]): Stable
CC/C=C\C/C=C\C/C=C\C/C=C\C/C=C\C/C=C\CCC(=O)Nc1ccccc1C(C)C |  |  |  |  |  |  |  | 8.5 | 6.5 |  |  |  |  |  |  |  |  | 
CC/C=C\C/C=C\C/C=C\C/C=C\C/C=C\C/C=C\CCC(=O)Nc1ccccc1 |  |  |  |  |  |  |  |  |  |  |  |  |  |  |  |  |  | TGI (MDA-MB-231 [12]): inactive; IC50 (MDA-MB-231 [5]; mda-mb-231): Not Active
CC(C)c1cccc(C(C)C)c1O [PROPOFOL] | 2.4 | 90.9 | 7.1 | 2 |  | 9.4 | 88.2 |  |  | inactive | inactive | inactive | inactive | Non-toxic | Non-toxic | inactive | inactive | inhibition [6]: inactive
CC/C=C\C/C=C\C/C=C\C/C=C\C/C=C\C/C=C\CCC(=O)Oc1c(C(C)C)cccc1C(C)C | 22.2 | 90.5 | 7.7 | 1.8 | Dose-dependent effect | 40.4 | 37.4 | 4.2 | 2.9 | Active | Active | Active | Active | Non-toxic | Non-toxic | Active | Active | inhibition [22]: Dose-dependent effect; Activity (MDA-MB-231 [21]): Active; Stability (Serum [7]): Stable; Stability (Serum [9]): Stable; inhibition [23]: 30%
CC/C=C\C/C=C\C/C=C\C/C=C\C/C=C\C/C=C\CCC(=O)Nc1c(C(C)C)cccc1C(C)C |  |  |  |  |  |  |  | 5.5 | 3.7 |  |  |  |  |  |  |  |  | 
